{"data": "Measurements from different studies", "read-out": "enzyme activity", "CYP2C8": "Cytochrome P450 2C8 (CYP2C8, Homo sapiens, UniProt P10632)", "CYP2C9": "Cytochrome P450 2C9 (CYP2C9, Homo sapiens, UniProt P11712)"}
{"SMILES": "Cc1cccc(F)c1N1CCC(N2Cc3cn(CC(C)(F)F)nc3N(Cc3ccccc3C(F)(F)F)C2=O)CC1", "target": "CYP2C8", "assay": "inhibitor", "test system": "human, liver microsomes", "quantity": "Ki", "result": "7 µM"}
{"SMILES": "Cc1nc2c([nH]1)c(=O)n(C)c(=O)n2Cc1ccco1", "target": "CYP2C9", "assay": "inhibitor", "test system": "human, liver microsomes", "conditions": "40 µM", "quantity": "inhibition", "result": "7%"}
{"SMILES": "CCc1cc(/C(C)=N/OCc2ccc(C3CCCCC3)c(C(F)(F)F)c2)ccc1CN1CC(C(=O)O)C1", "target": "CYP2C8", "assay": "inhibitor", "test system": "human, liver microsomes", "conditions": "200 µM, 20 min", "quantity": "inhibition", "result": "17%"}
{"SMILES": "O=C(Nc1c2c(cc3c1CCC3)CCC2)NS(=O)(=O)/C=C/c1nccs1", "target": "CYP2C8", "assay": "inhibitor", "test system": "human, liver microsomes", "conditions": "2 µM, pH 7.4", "quantity": "inhibition", "result": "59.1%"}
{"SMILES": "CC1(CO)C(O[C@@H]2O[C@H](C(=O)O)[C@@H](O)[C@H](O)[C@H]2O)CC[C@@]2(C)C1CC[C@]1(C)C2CC=C2[C@H]3CC(C)(C)[C@H](O)[C@@H](O)[C@]3(CO)[C@H](O)C[C@]21C (stereo partly drawn)", "target": "CYP2C8", "assay": "inhibitor, mass spectrometry", "test system": "human, liver microsomes", "quantity": "IC50", "result": "> 90 µg/mL"}
{"SMILES": "Nc1nc(N)c2nc(C(=O)NCc3cccc(C(F)(F)F)c3)cnc2n1", "target": "CYP2C9", "assay": "inhibitor, luciferase", "conditions": "10 µM", "quantity": "inhibition", "result": "-17.1%"}
{"SMILES": "CCc1nc2c(C)cc(N3CCN(CC(=O)N4CC(O)C4)CC3)cn2c1N(C)c1nc(-c2ccc(F)cc2)c(C#N)s1", "target": "CYP2C8", "assay": "inhibitor", "quantity": "kinact", "result": "0.000588 s⁻¹"}
{"SMILES": "CCN(Cc1cnc2nc(N)nc(N)c2n1)c1ccc(C(=O)N2CCC(C(=O)OC)CC2)cc1", "target": "CYP2C9", "assay": "inhibitor, luciferase", "conditions": "10 µM", "quantity": "inhibition", "result": "-2.93%"}
{"SMILES": "CON=C(N)c1ccc(-c2ccc(-c3ccc(C(N)=NOC)cc3)o2)cc1", "target": "CYP2C8", "assay": "substrate", "quantity": "Km", "result": "2.6 µM"}
